The text below walks through data of ChEMBL document CHEMBL4411305, “5-Aminothiophene-2,4-dicarboxamide analogues as hepatitis B virus capsid assembly effectors” (Eur J Med Chem, 2019).

For data set [1], the system named is Hepatitis B virus. The experiment in a line: Binding affinity to HBV dimeric capsid protein C150 mutant expressed in Escherichia coli BL21 (DE3) at 20 uM by Sypro orange staining based RT-PCR analysis.
In data set [2] the test system is HepG2. The data set is described as follows: Cytotoxicity against human HepG2 cells assessed as reduction in cell viability incubated for 2 days prior to compound washout followed by compound redosing and measured after 2 days by XTT assay. It counts as cell-based. The conditions noted are these: hepg2, 48 h. For orientation: Formazan colour is commonly taken as a measure of viable cells.

Data set [3] deals with Hepatitis B virus. The data set is described as follows: Antiviral activity against HBV infected in human HepAD38 cells assessed as reduction in total DNA production incubated for 2 days prior to compound washout followed by compound redosing and measured after 2 days by dot-blot analysis. The data set is classed as functional, organism-based. The method, boiled down: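 HepAD38 cells seeded at 3 × 10^4/well in tetracycline medium; next day washed twice with PBS and given tet-free complete medium with 2-fold serial dilutions, 1% final DMSO, replaced with fresh compound medium after 2 days. After 2 more days cells lysed (NP-40), DNA alkali-denatured, dot-blotted, probed with DIG-labelled HBV probe; chemiluminescence densitometry, variable-slope fit; mean ± SD of ≥2 experiments.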

A short description of data set [4]: Thermodynamic aqueous solubility in Dulbecco's phosphate buffered saline using solid sample incubated for 72 hrs under shaking condition by LC-MS/MS analysis. It counts as physicochemical. The conditions noted are these: read-out: Therm_solubility.
A short description of data set [5]: Stability in Dulbecco's phosphate buffered saline assessed as parent compound remaining at 1 uM after 24 hrs by LC-MS/MS analysis. It counts as physicochemical. The conditions noted are these: read-out: Stability. Summed up:
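Compound, typically 1 μM final, incubated in DPBS at 37 °C in triplicate; samples at 0, 1, 3, 6, 24 h quenched with 3 volumes acetonitrile containing internal standard; parent measured by LC-MS/MS.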

Data set [6] can be described thus: Half life in human plasma at 1 uM by LC-MS/MS analysis. The data set is classed as ADME, cell-free.
Data set [7] is described as follows: Half life in mouse plasma at 1 uM by LC-MS/MS analysis. The data set is classed as ADME, cell-free.
Data set [8] in a line: Protein binding in human plasma at 5 uM incubated for 5 hrs by LC-MS/MS-based equilibrium dialysis method. It counts as ADME, cell-free. Summed up:
(§1)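 Equilibrium dialysis in duplicate: compound spiked at 5 μM into normal human or mouse plasma, dialyzed against DPBS 5 h at 37 °C; both chambers sampled and quenched in acetonitrile with internal standard; LC-MS/MS gives percent bound.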

Data set [9] can be described thus: Protein binding in mouse plasma at 5 uM incubated for 5 hrs by LC-MS/MS-based equilibrium dialysis method. The data set is classed as ADME, cell-free. The method, boiled down:
as §1

The nature of data set [10]: Intrinsic clearance in human liver microsomes assessed as NADPH-dependent metabolism per mg protein at 1 uM in presence of NADPH by LC-MS/MS analysis. The data set is classed as ADME, Microsome. (Microsomes from liver hold many membrane-bound enzymes, among them those of drug oxidation.)
Data set [11] is described as follows: Intrinsic clearance in human liver microsomes assessed as glucuronidation per mg protein at 1 uM in presence of UDPGA by LC-MS/MS analysis. The data set is classed as ADME, Microsome. Summed up:
(§2)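 Glucuronidation: typically 1 μM compound with 0.5 mg/mL microsomal protein, alamethicin 50 μg/mg protein, 1 mM MgCl2, 5 mM UDPGA in 0.1 M potassium phosphate pH 7.4, 37 °C; timed aliquots quenched in acetonitrile; LC-MS/MS gives CLint (μl/min/mg protein); triplicate; 7-hydroxycoumarin positive control.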

Data set [12] in a line: Intrinsic clearance in mouse liver microsomes assessed as NADPH-dependent metabolism per mg protein at 1 uM in presence of NADPH by LC-MS/MS analysis. The data set is classed as ADME, Microsome.
The nature of data set [13]: Intrinsic clearance in mouse liver microsomes assessed as glucuronidation per mg protein at 1 uM in presence of UDPGA by LC-MS/MS analysis. The data set is classed as ADME, Microsome. The method, boiled down: as §2

Values after ≈ are worked out from the molar mass of the structure shown. Active and inactive are the calls of the source. No rule for the calls is given here. Bounds are passed on as bounds.

One may read the CC50 as the concentration that lowers cell viability or growth by half. With `CCOC(=O)c1c(N)sc(C(=O)Nc2ccc(F)c(C)c2)c1C`, the outcome in data set [1] was Active. The CC50 in data set [2] was greater than 100 µM.
On to `Cc1c(C(=O)Nc2ccccc2)sc(NC(=O)c2cc(Cl)cc(Cl)c2)c1C(N)=O`, for which the result in data set [1] was Active. In addition, in data set [2], the CC50 worked out at 49.5 µM.
`Cc1cc(NC(=O)c2sc(N)c(C(=O)Nc3ccc(F)c(C)c3)c2C)ccc1F`: in data set [1], the result was inactive.
Take `Cc1c(C(=O)Nc2cc(F)c(F)c(Cl)c2)sc(N)c1C(N)=O`: the outcome in [1] was Active. Moreover, the CC50 in data set [2] is 72 µM.
`NC(=O)c1c(N)sc2c1CCCC2`: in data set [1], the outcome was inactive.
`Cc1c(C(=O)Nc2ccccc2)sc(N)c1C(=O)Nc1ccc(F)c(F)c1`: the result in data set [1] was Active. In addition, in data set [2], the CC50 is 40 µM.
On to `Cc1c(C(=O)Nc2cc(F)c(F)c(Cl)c2)sc(N)c1C#N`, for which the outcome in data set [1] was inactive.
Still for that read-out and setting: as for `Cc1c(C(=O)Nc2ccccc2)sc2[nH]c(-c3ccc(F)c(F)c3)nc(=O)c12`, the entry is “inactive”; as for `Cc1c(C(=O)Nc2ccccc2)sc(NC(=O)N2CCOCC2)c1C(N)=O`, “inactive”.
Consider `Cc1c(C(=O)Nc2ccccc2)sc(N)c1C#N`, for which the outcome in data set [1] was inactive.
Broadly, the EC50 is the concentration giving half of the maximal effect. Regarding `Cc1c(C(=O)Nc2ccc(F)c(F)c2)sc(N)c1C(=O)Nc1ccc(Cl)cc1`, the result in [1] was Active. Moreover, in [3], the EC50 is greater than 10 µM.
Take `COc1ccc(CNC(=O)c2c(N)sc(C(=O)Nc3ccccc3)c2C)cc1`: the outcome in [1] was Active. The EC50 in [3] was greater than 10 µM.
`O=C(Nc1ccc(F)c(F)c1)c1cc(S(=O)(=O)NC2CCCC2)ccc1F`: the result in data set [1] was Active. Further, in [3], the concentration giving a half-maximal response (EC50) was determined as 0.25 µM. Also, in data set [2], the CC50 came out at 17 µM.
As to `Cc1cc(NC(=O)c2c(N)sc(C(=O)Nc3ccccc3)c2C)ccc1F`, the outcome in data set [1] was Active. The CC50 in [2] is 40 µM.
On to `Cc1c(C(=O)Nc2ccccc2)sc(N)c1C(=O)Nc1ccccc1`, for which the result in data set [1] was Active. In addition, the CC50 in [2] is greater than 100 µM.
In the case of `Cc1c(C(=O)Nc2ccc(F)c(F)c2)sc(N)c1C(=O)NC1CCCC1`, the outcome in [1] was Active. In [3], the EC50 is greater than 10 µM.
The corresponding values for `Cc1c(C(=O)NCc2ccccc2)sc(N)c1C(N)=O` are “Active” and 10 µM.
For `Cc1c(C(=O)Nc2ccc(F)c(F)c2)sc(N)c1C(=O)Nc1ccc(F)c(F)c1`, in data set [1], the result was Active. For the same compound, the CC50 in data set [2] is 17 µM.
Consider `Cc1c(C(=O)Nc2ccccc2)sc(N)c1C(=O)NC1CC1`, for which the outcome in data set [1] was inactive. The EC50 in data set [3] was greater than 10 µM.
For `Cc1c(C(=O)Nc2ccccc2)sc2[nH]c(Cc3ccccc3)nc(=O)c12`, the result in [1] was inactive.
For `COc1ccc(NC(=O)c2sc(N)c(C(N)=O)c2C)cc1`, the result in [1] was Active. Besides, the EC50 in [3] stood at 10 µM.
Consider `Cc1c(C(=O)Nc2ccc(F)cc2)sc(N)c1C(N)=O`, for which the result in data set [1] was Active. The CC50 in data set [2] is greater than 100 µM.
For the compound `Cc1c(C(=O)Nc2ccc(Cl)c(C(F)(F)F)c2)sc(N)c1C(N)=O`, the outcome in data set [1] was Active. The CC50 in [2] came to 72 µM.
On to `Cc1c(C(=O)Nc2ccccc2)sc2[nH]c(CS(=O)(=O)c3ccccc3)nc(=O)c12`, for which the result in data set [1] was inactive.
For `Cc1c(C(=O)Nc2ccc(C(F)(F)F)cc2)sc(N)c1C(N)=O`, the result in data set [1] was inactive.
`CCOC(=O)c1c(N)sc(C(=O)Nc2ccccc2)c1C`: the outcome in data set [1] was Active. In data set [3], the EC50 was greater than 10 µM. The CC50 in data set [2] amounted to 76 µM.
The corresponding values for `CC(C)Cc1sc(-c2nccs2)nc1C(=O)NCc1ccc(F)cc1` are “Active”, 10 µM and 29 µM.
Turning to `NC(=O)c1c(N)sc2c1CCCN2C(=O)c1ccccc1`, the outcome in data set [1] was inactive.
In the case of `Cc1c(C(=O)Nc2ccccc2)sc(NC(=O)c2cn[nH]c2)c1C(N)=O`, the result in [1] was Active. In addition, the CC50 in [2] is greater than 100 µM.
On to `Cc1cc(NC(=O)c2sc(N)c(C(N)=O)c2C)ccc1Cl`, for which the outcome in data set [1] was Active. The EC50 in data set [3] was determined as 1.7 µM. Moreover, the CC50 in [2] is greater than 100 µM.
For the compound `Cc1ccc(NC(=O)c2sc(N)c(C(N)=O)c2C)cc1`, in data set [1], the result was inactive. Moreover, the EC50 in data set [3] is greater than 10 µM.
Take `Cc1ccc(CC(=O)Nc2sc(C(=O)Nc3ccccc3)c(C)c2C(N)=O)cc1F`: the outcome in data set [1] was Active. Besides, the EC50 in data set [3] was greater than 10 µM. Also, the CC50 in data set [2] was greater than 100 µM.
On to `Cc1c(C(=O)Nc2ccccc2)sc(NC(=O)c2csc([N+](=O)[O-])c2)c1C(N)=O`, for which the result in [1] was Active. Besides, the half-maximal cytotoxic concentration (CC50) in data set [2] is greater than 100 µM.
The corresponding values for `Cc1c(C(=O)Nc2ccc(F)c(F)c2)sc(N)c1C(=O)Nc1ccccc1` are “Active” and 26 µM.
With `Cc1c(C(=O)Nc2ccccc2)sc(-n2cnnn2)c1C(N)=O`, the result in data set [1] was inactive.
Take `Cc1c(C(=O)Nc2ccccc2)sc(N)c1C(=O)NCc1ccc(C(F)(F)F)cc1`: the result in [1] was Active. Besides, in data set [3], the EC50 is greater than 10 µM.
Take `Cc1c(C(=O)Nc2ccccc2)sc(N)c1C(=O)NC(C)C`: the outcome in data set [1] was inactive. Also, in [3], the EC50 was greater than 10 µM.
Regarding `Cc1c(C(=O)Nc2ccc(C#N)cc2)sc(N)c1C(N)=O`, in data set [1], the result was inactive.
For the compound `Cc1c(C(=O)Nc2ccc(F)c(C(F)(F)F)c2)sc(N)c1C(N)=O`, in data set [1], the result was Active. The CC50 in [2] is greater than 100 µM.
Regarding `Cc1c(C(=O)Nc2ccccc2)sc(NC(=O)c2ccc(S(C)(=O)=O)cc2)c1C(N)=O`, the outcome in [1] was Active. For the same compound, the CC50 in [2] is greater than 100 µM.
Consider `Cc1c(C(=O)Nc2ccccc2)sc(NC(=O)Cc2ccc(F)c(F)c2)c1C(N)=O`, for which the outcome in [1] was Active. Also, the EC50 in data set [3] was determined as 10 µM. Further, in data set [2], the CC50 was greater than 100 µM.
As for `CCOC(=O)C1=C(C)NC(c2ncccc2F)=NC1c1ccc(F)cc1Cl` (centres undefined), the outcome in data set [1] was Active. In addition, the concentration for a half-maximal effect (EC50) in data set [3] came out at 0.41 µM. In addition, the CC50 in data set [2] is greater than 100 µM.
Turning to `Cc1nc(=O)c2c(C)c(C(=O)Nc3ccccc3)sc2[nH]1`, the result in data set [1] was inactive.
`Cc1cc(NC(=O)c2sc(N)c(C#N)c2C)ccc1F`: the result in data set [1] was Active. For the same compound, the CC50 in data set [2] turned out to be 96 µM.
The corresponding values for `Cc1c(C(=O)Nc2ccccc2)sc(NC(=O)c2ccsc2)c1C(N)=O` are “Active” and greater than 100 µM.
`Cc1c(C(=O)Nc2ccc(F)c(C#N)c2)sc(N)c1C(N)=O`: the outcome in data set [1] was Active. Also, the CC50 in data set [2] was greater than 100 µM. In addition, the solubility thermodynamic at 72 h in data set [4] was 6.7 µM (≈ 2.13 µg/mL). The remaining at 24 h, 1 µM in data set [5] was greater than 90%. Besides, the t1/2 in data set [6] and in [7] was greater than 24 h in each case. In addition, the results for the PPB in data set [8] and in data set [9] were 80% and 69%, respectively. Besides, in data set [10], the Microsomal intrinsic clearance is 2.4 µL/min. The “intrinsic clearance (CLint)” value in data set [11] amounted to 0.1 µL/min; in data set [13], 2 µL/min. Moreover, in data set [12], the “intrinsic clearance per mg protein” value turned out to be 4.2 µL/min.
As for `NC(=O)c1c(N)sc2c1CCN(C(=O)c1ccccc1)C2`, in data set [1], the outcome was inactive.
Take `Cc1c(C(=O)Nc2ccc(F)c(F)c2)sc(N)c1C#N`: the result in data set [1] was Active. Further, the EC50 in data set [3] turned out to be 10 µM. The CC50 in data set [2] was greater than 100 µM.
Regarding `O=C(N/C(C(=O)N1CCCCC1)=C(\Cl)c1ccccc1)c1ccccc1`, in data set [1], the outcome was Active. In data set [3], the EC50 was 4.8 µM. In addition, the CC50 in [2] stood at 61 µM.
Consider `Cc1c(C(=O)Nc2ccccc2)sc(N)c1C(=O)NC1CCCC1`, for which the result in data set [1] was inactive. In addition, in [3], the EC50 is greater than 10 µM.
Regarding `Cc1ccc(C(=O)Nc2sc(C(=O)Nc3ccccc3)c(C)c2C(N)=O)s1`, in [1], the result was Active. Also, the CC50 in [2] is greater than 100 µM.
In the case of `Cc1c(C(=O)Nc2ccccc2)sc(NC(=O)c2nccs2)c1C(N)=O`, in data set [1], the outcome was Active. Further, the CC50 in data set [2] is greater than 100 µM.
